A selection: hits, their analogues and other compounds. The true share with any hit is near 1.3%.
FN deposit inh = inhibitors of fibronectin matrix deposition, primary screen, AH1F cells, Alexa488-fibronectin fluorescence, plate reader; 350,000 compounds, 0.086% hits; inhibition, % at 12.6 µM; AID 743247, 2014; AH1F fibroblasts, overnight;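 active = mean inhibition across replicates of 30% or more, regardless of how many single replicates reach that level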
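Assay system: AH1F fibroblasts assembling fluorescent fibronectin matrix; Amount: 10000 AH1F cells per well; Buffer or medium: DMEM, 2% serum; Probe or stimulus: Alexa488-fibronectin, 24 nM final in well; Doses: single compound dose, delivered by pin transfer; Incubation: 1 h adhesion, overnight exposure; Measured by: fluorescence 485/525 nm; Read-out: fibronectin deposition inhibition.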
RAD54 branch = inhibitors of human RAD54 branch migration, primary screen, biochemical, fluorescence, single point; RAD54 Holliday junction branch migration, FAM/BHQ fluorescence; inhibition, % at 10.4 µM; 360,000 compounds, 0.14% hits; AID 602329, 2012;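 active = mean normalized replicate activity at least 40 and at least half of replicates scoring 40 or more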;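 note: inhibitors cause a drop in the FAM fluorescence signal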
PAX8 reporter = inhibitors of PAX8-driven TPO luciferase reporter, primary screen, RMG-I cells, single concentration | inhibition, % at 12.6 µM | SteadyGlo, 24 h | 360,000 compounds, 1.2% hits | AID 652154, 2013;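 active = mean replicate inhibition at least 60% with every replicate also reaching 60%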;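 note: luciferase light reporting Pax8 driven TPO promoter activity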
RAD52 inh = RAD52 DNA annealing inhibitors, primary screen, biochemical, FRET, single point, set 2. recombinant RAD52 DNA annealing, FRET fluorescence. AID 651710, 2012. 360,000 compounds, 0.46% hits. inhibition, % at 18.7 µM. DNA repair protein RAD52 homolog (Homo sapiens), P43351;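 active = every replicate showing at least 50% inhibition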
Target sequence (P43351 whole entry, looked up): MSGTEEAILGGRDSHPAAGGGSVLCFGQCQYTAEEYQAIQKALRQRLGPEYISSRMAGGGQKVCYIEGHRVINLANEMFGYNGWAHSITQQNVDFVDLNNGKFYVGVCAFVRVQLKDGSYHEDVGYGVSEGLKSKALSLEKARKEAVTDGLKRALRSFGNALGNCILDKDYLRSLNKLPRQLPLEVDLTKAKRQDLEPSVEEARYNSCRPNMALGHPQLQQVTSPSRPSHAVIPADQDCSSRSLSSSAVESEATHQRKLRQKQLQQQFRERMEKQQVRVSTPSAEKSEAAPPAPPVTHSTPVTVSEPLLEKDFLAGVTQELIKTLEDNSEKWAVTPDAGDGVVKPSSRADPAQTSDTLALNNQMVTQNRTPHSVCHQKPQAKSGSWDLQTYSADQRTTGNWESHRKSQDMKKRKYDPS
Of the large screens only hits and unclear results are named; the others gave an inactive call; ! = not active in a repeat.

CN(C)C(=O)C[C@@H]1CC[C@@H]2[C@H](COC[C@@H](O)CN2C(=O)c2ccncc2)O1	none (no result: RAD52 inh)
Cc1ccc(/C=N/NC(=O)c2ccccn2)o1	PAX8 reporter 120
C[C@@H]1CN([C@@H](C)CO)C(=O)c2cc(NC(=O)c3ccncc3)ccc2O[C@H]1CN(C)C(=O)Nc1cccc2ccccc12	none (no result: FN deposit inh)
COC(=O)c1ccc(CN2CCCC(C(=O)Nc3ccc(-c4ccn[nH]4)cc3)C2)cc1 (centres undefined)	none
OCCNc1nc(-c2ccccc2)nc2ccccc12	none (no result: RAD54 branch)
C[C@@H]1CCCCO[C@@H](CN(C)Cc2ccc(C(F)(F)F)cc2)[C@H](C)CN([C@@H](C)CO)C(=O)c2cc(NC(=O)NC3CCCCC3)ccc2O1	PAX8 reporter 78.4 (no result: FN deposit inh)
Cc1cccc(Nc2nc(N)nc(CN3CCC(C(N)=O)CC3)n2)c1C	none (no result: FN deposit inh, PAX8 reporter, RAD52 inh)
CC(=O)c1cc(NC(=O)c2cccc(C(F)(F)F)c2)c(=O)oc1C	PAX8 reporter 89 (no result: RAD54 branch)
C(=C\c1ccc(C2[C@@H]3CN(Cc4ccc5c(c4)OCO5)C[C@H]2N3)cc1)/c1ccccc1 (some centres undefined)	PAX8 reporter 81.0! (no result: RAD54 branch, RAD52 inh)
COc1ccc(C#Cc2ccc3c(c2)[C@]2(C(=O)N3)[C@H](c3ccc(OCCO)cc3)N3[C@H](c4ccccc4)[C@H](c4ccccc4)OC(=O)[C@H]3[C@@H]2C(N)=O)cc1	PAX8 reporter 73 (no result: FN deposit inh)
CCCc1ccc(C(=O)O/N=C(\N)c2ccccn2)cc1	PAX8 reporter 105.6
COc1ccc(CN2[C@@H](CO)[C@@H]3c4ccccc4NC[C@@H]32)cc1	none
O=C(COC(=O)c1ccco1)Nc1cccc(S(=O)(=O)N2CCCCC2)c1	none
CN=c1scc(-c2ccccc2F)n1/N=C/c1ccc(O)c(O)c1O	PAX8 reporter 83
COCCC(=O)N1CCCC(CNS(=O)(=O)c2ccc(OC)cc2)C1 (centres undefined)	none (no result: RAD54 branch)
Cc1ccc(NC(=S)N/N=C/c2c(C)nn(-c3ccccc3)c2N2CCCC2)cc1	none (no result: RAD54 branch)
COc1ccc(C#Cc2ccc3c(c2)[C@@H]2[C@@H](CCN2C(=O)c2ccncc2)[C@@H](CO)N3C)cc1	RAD52 inh 62
COc1ccc(COC(=O)c2cc([N+](=O)[O-])ccc2N2CCOCC2)cc1F	PAX8 reporter 96
Cc1ccc(CNC(=S)Nc2ccc3c(c2)c(=O)n(C)n3Cc2cccc(C(F)(F)F)c2)cc1	none
CC(=O)c1cc(NC(=O)c2cccc(C(F)(F)F)c2)c(=O)oc1/C=C/N(C)C	none (no result: FN deposit inh, PAX8 reporter, RAD52 inh)
O=C(COC(=O)[C@H](Cc1c[nH]c2ccccc12)NC(=O)c1cccs1)NCc1ccccc1	PAX8 reporter 65.6
Cc1ccc2c(CSc3nnc4ccccn34)cc(=O)oc2c1C	PAX8 reporter 66
Cc1ccc(/C=N/NC(=O)c2ccncc2)o1	PAX8 reporter 84
O=C(COc1ccc2c3c(c(=O)oc2c1)CCC3)NCCCN1CCOCC1	none
COc1ccc(CNC(=O)CCc2nnc3ccc(NCCCN4CCCC4=O)nn23)cc1	none
Cc1cc(Cl)n2c(nc3cc(F)c(F)cc32)c1C#N	PAX8 reporter 74.5 (no result: RAD54 branch)
Cc1ccc(S(=O)(=O)N(C)C[C@H]2OCCCC[C@H](C)Oc3ccc(NS(=O)(=O)c4ccc(F)cc4)cc3C(=O)N([C@@H](C)CO)C[C@@H]2C)cc1	PAX8 reporter 72

Bioassay records from PubChem.
